Active and inactive are the calls of the source. The calls are words filed in the database; no cut-off is given here.
Assays:
[1] = biological target: Epidermal growth factor receptor (Homo sapiens, UniProt P00533); experiment: Inhibition of wild type EGFR (unknown origin) using TK-substrate preincubated with enzyme for 30 mins followed by substrate and ATP addition for 25 mins by HTRF assay
A-431 = experiment: Cytotoxicity against human A-431 cells expressing wild type EGFR assessed as reduction in cell viability incubated for 96 hrs by CellTiter-Glo assay; assay type: functional, cell-based; conditions: A-431, 96 h
[2] = biological target: Epidermal growth factor receptor (Homo sapiens, UniProt P00533, C797S/L858R); experiment: Inhibition of EGFR L858R/C797S mutant (unknown origin) using TK-substrate preincubated with enzyme for 30 mins followed by substrate and ATP addition for 20 mins by HTRF assay
Chain of Epidermal growth factor receptor (Homo sapiens, UniProt P00533, C797S/L858R) (P00533 25-1210 C797S/L858R limits assumed): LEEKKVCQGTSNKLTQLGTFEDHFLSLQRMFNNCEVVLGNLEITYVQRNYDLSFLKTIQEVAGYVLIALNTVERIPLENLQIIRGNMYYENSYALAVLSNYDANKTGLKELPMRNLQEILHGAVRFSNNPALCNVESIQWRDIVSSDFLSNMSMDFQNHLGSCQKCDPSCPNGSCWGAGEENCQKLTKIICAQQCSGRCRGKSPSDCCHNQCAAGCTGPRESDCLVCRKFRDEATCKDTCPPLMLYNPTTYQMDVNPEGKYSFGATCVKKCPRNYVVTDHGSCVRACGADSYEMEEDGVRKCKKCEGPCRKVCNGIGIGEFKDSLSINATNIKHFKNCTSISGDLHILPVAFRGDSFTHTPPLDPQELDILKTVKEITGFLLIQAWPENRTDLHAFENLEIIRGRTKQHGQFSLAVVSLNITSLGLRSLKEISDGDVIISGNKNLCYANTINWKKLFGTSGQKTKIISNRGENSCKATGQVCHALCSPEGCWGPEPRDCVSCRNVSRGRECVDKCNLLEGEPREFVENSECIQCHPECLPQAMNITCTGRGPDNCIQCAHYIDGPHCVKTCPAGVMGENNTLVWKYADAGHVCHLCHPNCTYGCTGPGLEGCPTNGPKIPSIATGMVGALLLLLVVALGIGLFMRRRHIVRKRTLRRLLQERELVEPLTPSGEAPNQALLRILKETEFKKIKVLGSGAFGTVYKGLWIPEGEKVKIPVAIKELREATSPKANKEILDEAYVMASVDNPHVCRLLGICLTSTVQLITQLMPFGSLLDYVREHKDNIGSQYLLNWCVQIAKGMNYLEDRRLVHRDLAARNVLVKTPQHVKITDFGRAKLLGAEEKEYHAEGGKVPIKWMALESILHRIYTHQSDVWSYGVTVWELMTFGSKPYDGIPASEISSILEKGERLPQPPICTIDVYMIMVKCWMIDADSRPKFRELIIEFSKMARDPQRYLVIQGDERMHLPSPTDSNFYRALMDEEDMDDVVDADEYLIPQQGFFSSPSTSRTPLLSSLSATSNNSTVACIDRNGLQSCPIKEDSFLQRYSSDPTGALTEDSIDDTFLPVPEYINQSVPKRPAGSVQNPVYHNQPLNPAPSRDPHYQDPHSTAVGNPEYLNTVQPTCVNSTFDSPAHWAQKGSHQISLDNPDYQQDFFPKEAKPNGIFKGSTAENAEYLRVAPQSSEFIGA

BaF3 [3] = experiment: Cytotoxicity against mouse BaF3 cells expressing EGFR L858R/C797S mutant assessed as reduction in cell viability incubated for 96 hrs by CellTiter-Glo assay; assay type: functional, cell-based; conditions: BaF3, 96 h
[4] = biological target: Epidermal growth factor receptor (Homo sapiens, UniProt P00533, C797S/L858R/T790M); experiment: Inhibition of EGFR L858R/T790M/C797S mutant (unknown origin) using TK-substrate preincubated with enzyme for 30 mins followed by substrate and ATP addition for 10 mins by HTRF assay
Chain of Epidermal growth factor receptor (Homo sapiens, UniProt P00533, C797S/L858R/T790M) (P00533 25-1210 T790M/C797S/L858R limits assumed): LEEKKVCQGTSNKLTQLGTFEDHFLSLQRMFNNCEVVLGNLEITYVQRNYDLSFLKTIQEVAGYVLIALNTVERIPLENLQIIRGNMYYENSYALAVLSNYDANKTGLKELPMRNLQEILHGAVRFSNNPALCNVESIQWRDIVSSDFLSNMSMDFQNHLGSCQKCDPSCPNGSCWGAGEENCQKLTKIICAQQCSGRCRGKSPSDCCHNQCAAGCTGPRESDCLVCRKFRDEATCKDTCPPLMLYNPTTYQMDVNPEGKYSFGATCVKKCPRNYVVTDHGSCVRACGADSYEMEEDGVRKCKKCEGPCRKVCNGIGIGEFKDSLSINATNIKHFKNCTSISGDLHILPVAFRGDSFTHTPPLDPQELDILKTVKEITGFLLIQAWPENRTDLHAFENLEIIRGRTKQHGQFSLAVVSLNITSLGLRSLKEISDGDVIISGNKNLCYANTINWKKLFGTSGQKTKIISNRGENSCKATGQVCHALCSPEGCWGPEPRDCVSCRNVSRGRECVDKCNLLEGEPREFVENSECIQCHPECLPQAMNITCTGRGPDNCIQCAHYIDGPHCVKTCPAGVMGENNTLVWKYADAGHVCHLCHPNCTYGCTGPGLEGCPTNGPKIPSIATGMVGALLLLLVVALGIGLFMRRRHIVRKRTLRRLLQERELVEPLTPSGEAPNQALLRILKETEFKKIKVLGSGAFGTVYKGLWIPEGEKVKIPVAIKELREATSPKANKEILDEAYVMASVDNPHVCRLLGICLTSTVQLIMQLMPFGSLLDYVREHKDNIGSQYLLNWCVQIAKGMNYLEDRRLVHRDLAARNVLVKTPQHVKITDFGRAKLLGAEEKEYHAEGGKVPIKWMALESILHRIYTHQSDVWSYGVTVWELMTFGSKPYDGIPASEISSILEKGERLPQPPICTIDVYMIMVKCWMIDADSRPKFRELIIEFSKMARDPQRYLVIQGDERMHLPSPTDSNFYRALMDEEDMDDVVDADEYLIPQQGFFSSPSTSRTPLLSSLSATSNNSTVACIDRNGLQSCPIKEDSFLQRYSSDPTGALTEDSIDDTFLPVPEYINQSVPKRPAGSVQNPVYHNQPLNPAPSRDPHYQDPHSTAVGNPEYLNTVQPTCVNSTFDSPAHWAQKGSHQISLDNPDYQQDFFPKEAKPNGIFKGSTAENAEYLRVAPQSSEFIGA

[5] = Intrinsic clearance in mouse liver microsomes at 1 uM in presence of NADP measured per mg protein by LC-MS/MS analysis; assay type: ADME, Microsome; conditions: read-out: CLH
BaF3 [6] = experiment: Cytotoxicity against mouse BaF3 cells expressing EGFR L858R mutant assessed as reduction in cell viability incubated for 96 hrs by CellTiter-Glo assay; assay type: functional, cell-based; conditions: BaF3, 96 h
Outline: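 Cell viability measured by CellTiter-Glo (CTG) luminescence. A431 cells are EGFR wild-type dependent. Ba/F3 cells are made dependent on EGFR-L858R or EGFR-L858R/C797S. Readout is an EC50 for loss of viability.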

[7] = biological target: Epidermal growth factor receptor (Homo sapiens, UniProt P00533, L858R); experiment: Inhibition of EGFR L858R mutant (unknown origin) using TK-substrate preincubated with enzyme for 30 mins followed by substrate and ATP addition for 15 mins by HTRF assay
Chain of Epidermal growth factor receptor (Homo sapiens, UniProt P00533, L858R) (P00533 25-1210 L858R limits assumed): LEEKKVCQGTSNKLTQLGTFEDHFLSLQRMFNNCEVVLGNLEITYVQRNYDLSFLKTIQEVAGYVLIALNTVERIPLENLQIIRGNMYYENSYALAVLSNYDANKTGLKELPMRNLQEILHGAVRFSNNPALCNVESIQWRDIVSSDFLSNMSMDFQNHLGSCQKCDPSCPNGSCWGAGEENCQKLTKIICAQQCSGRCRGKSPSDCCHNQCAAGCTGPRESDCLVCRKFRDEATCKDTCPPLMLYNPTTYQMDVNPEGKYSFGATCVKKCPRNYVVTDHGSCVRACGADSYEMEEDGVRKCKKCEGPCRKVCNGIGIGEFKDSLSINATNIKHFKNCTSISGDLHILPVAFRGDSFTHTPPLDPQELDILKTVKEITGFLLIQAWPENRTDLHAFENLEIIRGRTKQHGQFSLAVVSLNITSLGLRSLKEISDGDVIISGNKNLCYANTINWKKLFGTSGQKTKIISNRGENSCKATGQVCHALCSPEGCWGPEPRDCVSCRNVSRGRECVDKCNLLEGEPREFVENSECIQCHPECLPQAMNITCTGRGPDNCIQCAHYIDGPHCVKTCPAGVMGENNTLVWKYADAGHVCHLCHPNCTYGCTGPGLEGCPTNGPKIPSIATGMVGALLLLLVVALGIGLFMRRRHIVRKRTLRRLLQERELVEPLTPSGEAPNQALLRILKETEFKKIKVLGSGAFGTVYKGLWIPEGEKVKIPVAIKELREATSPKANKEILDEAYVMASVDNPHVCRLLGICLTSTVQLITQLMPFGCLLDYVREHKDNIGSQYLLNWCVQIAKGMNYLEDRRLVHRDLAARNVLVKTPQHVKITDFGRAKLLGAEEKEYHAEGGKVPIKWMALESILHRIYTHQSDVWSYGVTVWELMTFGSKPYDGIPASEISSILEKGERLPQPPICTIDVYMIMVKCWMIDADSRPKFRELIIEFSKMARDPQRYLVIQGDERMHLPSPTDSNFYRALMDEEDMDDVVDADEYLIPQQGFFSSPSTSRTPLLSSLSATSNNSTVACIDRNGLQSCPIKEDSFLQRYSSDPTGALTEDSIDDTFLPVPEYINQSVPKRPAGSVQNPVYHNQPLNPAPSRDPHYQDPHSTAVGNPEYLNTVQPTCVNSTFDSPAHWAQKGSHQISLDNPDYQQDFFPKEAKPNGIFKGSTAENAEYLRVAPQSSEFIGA

[8] = biological target: Tyrosine-protein kinase BTK (Homo sapiens) (UniProt Q06187); experiment: Inhibition of His-tagged human recombinant BTK expressed in insect cells at 200 nM by Z'-lyte assay; conditions: Insect cell
[9] = biological target: Fibroblast growth factor receptor 2 (Homo sapiens) (UniProt P21802); experiment: Inhibition of His-tagged human recombinant FGFR2 (403 to 822 residues) expressed in baculovirus expression system at 200 nM by Z'-lyte assay
Insect cell = experiment: Inhibition of GST-tagged human recombinant VEGFR3 (800 to 1297 residues) Q890H/V1128L/H1146R mutant expressed in insect cells at 200 nM by Z'-lyte assay
BaF3 [10] = experiment: Cytotoxicity against mouse BaF3 cells expressing EGFR L858R/T790M/C797S mutant assessed as reduction in cell viability incubated for 96 hrs by CellTiter-Glo assay; assay type: functional, cell-based; conditions: BaF3, 96 h
[11] = biological target: Vascular endothelial growth factor receptor 2 (Homo sapiens) (UniProt P35968); experiment: Inhibition of His-tagged human recombinant VEGFR2 (789 to 1356 residues) expressed in insect cells at 200 nM by Z'-lyte assay; conditions: Insect cell
[12] = biological target: Platelet-derived growth factor receptor beta (Homo sapiens) (UniProt P09619); experiment: Inhibition of His-tagged human recombinant PDGFR-beta (558 to 1106 residues) expressed in baculovirus expression system at 200 nM by Z'-lyte assay
[13] = biological target: Tyrosine-protein kinase TXK (Homo sapiens) (UniProt P42681); experiment: Inhibition of GST-tagged human recombinant TXK (260 to 527 residues) expressed in baculovirus expression system at 200 nM by Z'-lyte assay
[14] = biological target: Tyrosine-protein kinase Fyn (Homo sapiens) (UniProt P06241); experiment: Inhibition of His-tagged human recombinant FYN expressed in insect cells at 200 nM by Z'-lyte assay; conditions: Insect cell
[15] = system: Epidermal growth factor receptor (Homo sapiens), P00533 [L858R,T790M]; experiment: Inhibition of EGFR L858R/T790M mutant (unknown origin) using TK-substrate preincubated with enzyme for 30 mins followed by substrate and ATP addition for 20 mins by HTRF assay; conditions: time 50.0 min
[16] = biological target: Platelet-derived growth factor receptor alpha (Homo sapiens) (UniProt P16234); experiment: Inhibition of GST-tagged human recombinant PDGFR-alpha (550 to 1089 residues) expressed in baculovirus expression system at 200 nM by Z'-lyte assay
[17] = biological target: Tyrosine-protein kinase Fes/Fps (Homo sapiens) (UniProt P07332); experiment: Inhibition of His-tagged human recombinant FES expressed in baculovirus expression system at 200 nM by Z'-lyte assay
[18] = biological target: Tyrosine-protein kinase Lck (Homo sapiens) (UniProt P06239); experiment: Inhibition of human LCK at 200 nM by Z'-lyte assay
[19] = biological target: ALK tyrosine kinase receptor (Homo sapiens) (UniProt Q9UM73); experiment: Inhibition of human ALK at 200 nM by Z'-lyte assay
[20] = biological target: Inactive tyrosine-protein kinase PEAK1 (Homo sapiens) (UniProt Q9H792); experiment: Inhibition of human PEAK1 at 200 nM by Z'-lyte assay
[21] = biological target: Tyrosine-protein kinase Blk (Homo sapiens) (UniProt P51451); experiment: Inhibition of His-tagged human recombinant BLK expressed in insect cells at 200 nM by Z'-lyte assay; conditions: Insect cell
[22] = biological target: Tyrosine-protein kinase HCK (Homo sapiens) (UniProt P08631); experiment: Inhibition of GST-tagged human recombinant HCK expressed in insect cells at 200 nM by Z'-lyte assay; conditions: Insect cell
[23] = biological target: Tyrosine-protein kinase ABL1 (Homo sapiens) (UniProt P00519); experiment: Inhibition of His-tagged human recombinant ABL1 expressed in insect cells at 200 nM by Z'-lyte assay; conditions: Insect cell
[24] = biological target: Tyrosine-protein kinase Lyn (Homo sapiens) (UniProt P07948); experiment: Inhibition of human LYN at 200 nM by Z'-lyte assay

Chain of Epidermal growth factor receptor (Homo sapiens, UniProt P00533) (P00533 whole entry): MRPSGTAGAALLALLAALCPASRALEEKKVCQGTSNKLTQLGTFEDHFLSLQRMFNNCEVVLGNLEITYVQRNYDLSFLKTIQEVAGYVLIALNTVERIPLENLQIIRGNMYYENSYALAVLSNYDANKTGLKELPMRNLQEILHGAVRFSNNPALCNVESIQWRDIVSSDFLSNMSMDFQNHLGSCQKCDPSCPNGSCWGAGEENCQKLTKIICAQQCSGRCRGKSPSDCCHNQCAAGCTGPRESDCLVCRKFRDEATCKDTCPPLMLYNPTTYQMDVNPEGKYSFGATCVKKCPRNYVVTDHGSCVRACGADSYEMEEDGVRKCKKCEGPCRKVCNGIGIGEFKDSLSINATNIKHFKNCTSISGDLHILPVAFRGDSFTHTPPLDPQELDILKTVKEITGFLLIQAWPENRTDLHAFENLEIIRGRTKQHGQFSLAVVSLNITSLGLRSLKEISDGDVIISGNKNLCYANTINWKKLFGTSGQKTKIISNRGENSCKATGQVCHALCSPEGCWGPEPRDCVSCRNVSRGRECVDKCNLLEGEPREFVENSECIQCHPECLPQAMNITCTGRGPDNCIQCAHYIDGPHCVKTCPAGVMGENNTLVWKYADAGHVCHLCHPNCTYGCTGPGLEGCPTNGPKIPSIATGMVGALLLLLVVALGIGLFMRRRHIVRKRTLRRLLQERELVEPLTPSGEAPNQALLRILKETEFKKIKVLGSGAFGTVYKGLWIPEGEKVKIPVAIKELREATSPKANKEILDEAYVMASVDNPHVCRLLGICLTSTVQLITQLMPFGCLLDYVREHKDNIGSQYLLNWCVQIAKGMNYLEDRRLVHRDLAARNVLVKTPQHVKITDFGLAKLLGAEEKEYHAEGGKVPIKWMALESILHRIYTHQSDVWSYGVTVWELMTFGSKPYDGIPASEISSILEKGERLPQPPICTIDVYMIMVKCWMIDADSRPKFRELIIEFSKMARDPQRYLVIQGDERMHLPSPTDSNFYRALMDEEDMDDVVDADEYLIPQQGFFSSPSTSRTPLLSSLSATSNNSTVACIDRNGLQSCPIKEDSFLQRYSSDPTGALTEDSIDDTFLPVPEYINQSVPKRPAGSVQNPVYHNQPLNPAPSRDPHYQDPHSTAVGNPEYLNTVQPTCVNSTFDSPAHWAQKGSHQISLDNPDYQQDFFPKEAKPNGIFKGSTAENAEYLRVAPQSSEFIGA

IC50 [1] [nM]	IC50 [2] [nM]	IC50 [4] [nM]	SMILES	EC50 (A-431) [nM]	EC50 (BaF3 [3]) [nM]	EC50 (BaF3 [6]) [nM]	other results
0.053	0.064	8.8	COc1cc(N2CCN(C)CC2)ccc1Nc1ncc(C(=O)Oc2ccccc2)c(-c2cn(C)c3ccccc23)n1	2610	94	–	–
23	73	–	COC(=O)c1cnc(Nc2ccc(N3CCN(C)CC3)cc2OC)nc1-c1cn(C)c2ccccc12	–	3750	3340	IC50 [7]: 3.4 nM
5.2	17	–	CCOC(=O)c1cnc(Nc2ccc(N3CCN(C)CC3)cc2OC)nc1-c1cn(C)c2ccccc12	–	1880	1900	IC50 [7]: 0.68 nM
34	125	–	COc1cc(N2CCN(C)CC2)ccc1Nc1nccc(-c2cn(C)c3ccccc23)n1	–	2060	3630	IC50 [7]: 5.4 nM

Further lines, the molecule ahead of its results:

SMILES	IC50 [1] [nM]	IC50 [2] [nM]	IC50 [4] [nM]	EC50 (A-431) [nM]	EC50 (BaF3 [3]) [nM]	EC50 (BaF3 [6]) [nM]	other results
COc1cc(N2CCC(N)CC2)ccc1Nc1ncc(C(=O)OC(C)C)c(-c2cn(C)c3ccccc23)n1	0.35	0.56	12	4020	354	–	–
COc1cc(N2CCC(N(C)C)CC2)ccc1Nc1ncc(C(=O)OC(C)C)c(-c2cn(C)c3ccccc23)n1	0.4	0.42	19	3670	202	–	–
C=CC(=O)Nc1cc(Nc2nccc(-c3cn(C)c4ccccc34)n2)c(OC)cc1N(C)CCN(C)C [OSIMERTINIB]	–	–	–	[…]	2960	6	microsomal CLint at 1 µM [5]: 81 µL/min/mg
COc1cc(N2CCN(C)CC2)ccc1Nc1ncc(C(=O)OC(C)C)c(-c2cn(C)c3ccccc23)n1	–	–	–	7960	615	605	–
C=CC(=O)Nc1cc(Nc2ncc(C(=O)OC(C)C)c(-c3cn(C)c4ccccc34)n2)c(OC)cc1N(C)CCN(C)C [MOBOCERTINIB]	0.025	25	364	1680	2710	1.1	microsomal CLint at 1 µM [5]: 149 µL/min/mg; IC50 [7]: 0.01 nM
COc1cc(N2CCN(C)CC2)ccc1Nc1ncc(C(=O)Oc2ccc(F)cc2)c(-c2cn(C)c3ccccc23)n1	–	–	–	1410	227	–	–
COc1cc(N2CCC(N3CCN(C)CC3)CC2)ccc1Nc1ncc(Cl)c(Nc2ccccc2P(C)(C)=O)n1 [BRIGATINIB]	–	–	–	936	295	–	–
COc1cc(N2CCC(N(C)C)CC2)ccc1Nc1ncc(C(=O)Oc2ccccc2)c(-c2c[nH]c3ccccc23)n1	0.008	0.02	0.64	1840	7.1	–	inhibition [8]: Active; microsomal CLint at 1 µM [5]: 55 µL/min/mg; inhibition [9]: > 40%; inhibition (Insect cell): > 40%; EC50 (BaF3 [10]): 470 nM; inhibition [11]: > 40%; inhibition [12]: > 40%; inhibition [13]: > 40%; inhibition [14]: > 40%; inhibition [15]: Active; inhibition [16]: > 40%; inhibition [17]: > 40%
COc1cc(N2CCC(N(C)C)CC2)ccc1Nc1ncc(C(=O)OC(C)C)c(-c2c[nH]c3ccccc23)n1	0.16	0.32	15	3890	111	–	inhibition [18]: > 40%; inhibition [19]: > 40%; inhibition [20]: > 40%; microsomal CLint at 1 µM [5]: 49 µL/min/mg; inhibition [21]: > 40%; inhibition [22]: > 40%; inhibition [23]: > 40%; inhibition [24]: > 40%
COc1cc(N2CCC(N(C)C)CC2)ccc1Nc1ncc(C(=O)OC(C)C)c(-c2cn(C(C)=O)c3ccccc23)n1	0.86	3	78	3920	220	–	–
